In ChEMBL document CHEMBL2321858, “1,2,3,4,6-Penta-O-galloyl-β-D-glucopyranose inhibits angiogenesis via inhibition of capillary morphogenesis gene 2” (J Med Chem, 2013):
Calls of active or inactive are those of the source. The rule behind the calls is not given here.

Tests used:
Anthrax toxin receptor 2 = Anthrax toxin receptor 2 (Homo sapiens, UniProt P58335, C175A/R40C); experiment: Inhibition of CMG2 (40 to 217) C175A and R40C double mutant (unknown origin) interaction to full length PA E733C mutant expressed in Escherichia coli by FRET assay
Sequence of Anthrax toxin receptor 2 (P58335 34-489 R40C/C175A limits assumed): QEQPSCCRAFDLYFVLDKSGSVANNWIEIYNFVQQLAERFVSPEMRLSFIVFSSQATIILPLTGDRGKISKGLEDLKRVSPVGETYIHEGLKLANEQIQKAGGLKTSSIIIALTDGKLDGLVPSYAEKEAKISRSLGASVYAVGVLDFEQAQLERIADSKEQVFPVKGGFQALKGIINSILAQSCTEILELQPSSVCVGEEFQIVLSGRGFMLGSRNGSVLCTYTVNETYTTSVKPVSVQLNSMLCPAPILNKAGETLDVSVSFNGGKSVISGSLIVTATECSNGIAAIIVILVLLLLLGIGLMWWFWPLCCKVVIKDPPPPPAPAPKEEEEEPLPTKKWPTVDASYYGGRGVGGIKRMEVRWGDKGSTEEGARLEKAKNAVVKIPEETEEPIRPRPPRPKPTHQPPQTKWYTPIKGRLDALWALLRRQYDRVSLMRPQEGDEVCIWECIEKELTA

Mus musculus [1] = experiment: Toxicity in C57BL/6J mouse assessed as weight loss at 20 mg/kg, po or 10 mg/kg, ip measured on day 5; assay type: organism-based; conditions: in vivo
Mus musculus [2] = experiment: Toxicity in C57BL/6J mouse assessed as behavioral abnormalities at 20 mg/kg, po or 10 mg/kg, ip measured on day 5; assay type: organism-based; conditions: in vivo
[3] = Antiangiogenic activity in HMVEC assessed as inhibition of endothelial cell migration after 4 hrs by stereomicroscopic analysis; assay type: functional, cell-based; conditions: Homo sapiens
Method in brief: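 HMVEC-d (EGM-2, used before passage 7) resuspended in EBM with 0.1% BSA, 20,000 cells on fibronectin-coated 8.0 μm-pore polycarbonate transwells; migration toward full (5%) serum media ± compound for 4 h. Non-migrated cells swabbed off, membranes fixed and Diff-Quick stained. Data normalized to untreated control; two independent experiments, n=3 each; IC50 from binding isotherm fit.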

[4] = Cytostatic toxicity against HMVEC at 1 to 30 uM after 24 to 72 hrs by fluorescence assay; conditions: human
Method in brief: (§1)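 HMVEC-d (EGM-2, before passage 7) seeded at 2000 cells/well, medium swapped after attachment for EGM-2 ± compound; grown 1 or 3 days, then quantified by Cyquant fluorescence. Fold-proliferation = experimental readout / day-0 ethanol-fixed wells; normalized to untreated wells. Four independent experiments, n=4 wells each; t-test with Bonferroni correction.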

[5] = Cytotoxicity against HMVEC at 1 to 30 uM after 24 to 72 hrs by fluorescence assay; conditions: human; method in brief: as §1
[6] = Cmax in C57BL/6J mouse at 20 mg/kg, ip after 6 to 24 hrs; assay type: ADME, organism-based; set-up: dose 20 mg/kg, route intraperitoneal; conditions: in vivo
Mus musculus [7] = experiment: Toxicity in C57BL/6J mouse assessed as hunched posture at 20 mg/kg, po or 10 mg/kg, ip measured on day 5; assay type: organism-based; conditions: in vivo
Mus musculus [8] = experiment: Antiangiogenic activity in C57BL/6J mouse assessed as bFGF-induced angiogenesis at 20 mg/kg, po or 10 mg/kg, ip measured on day 5 by corneal micropocket assay; assay type: functional, organism-based; conditions: Cornea
Method in brief: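 bFGF pellet (80 ng) implanted in cornea; groups of five mice dosed daily from implantation day, either 20 mg/kg by oral gavage in 5% ethanol or 10 mg/kg/day IP in 2.5% DMSO/5% Cremaphor EL/5% Tween-80/7.5% N-methyl-2-pyrrolidone/0.9% NaCl; vehicle-only controls. Vascular response area measured by slit lamp on postoperative day 5, typically 10 eyes per group.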

Row | Structure (SMILES) | IC50 (Anthrax toxin receptor 2) [µM] | other results
1 | Oc1cc(O)c2c(c1)O[C@H](c1ccc(O)c(O)c1)[C@H](O)C2 [(-)-EPICATECHIN] | > 300 | –
2 | O=C(O)/C=C/c1ccc(O)c(O)c1 [CAFFEIC ACID] | > 300 | –
3 | COc1cc(/C=C/C(=O)CC(=O)/C=C/c2ccc(O)c(OC)c2)ccc1O [CURCUMIN] | > 300 | –
4 | O=C(O)CCc1ccc(O)c(O)c1 [DIHYDROCAFFEIC ACID] | > 300 | –
5 | NCCc1ccc(O)c(O)c1 [DOPAMINE] | > 300 | –
6 | Oc1cc(O)c2c(c1)O[C@H](c1cc(O)c(O)c(O)c1)[C@H](O)C2 [EPIGALLOCATECHIN] | > 300 | –
7 | COC(=O)c1cc(O)c(O)c(O)c1 [GALLIC ACID METHYL ESTER] | > 300 | –
8 | O=C(O)c1cc(O)c(O)c(O)c1 [GALLIC ACID] | > 300 | –
9 | COC(=O)c1ccc(O)c(O)c1 [METHYL PROTOCATECHUATE] | > 300 | –
10 | O=c1c(O)c(-c2cc(O)c(O)c(O)c2)oc2cc(O)cc(O)c12 [MYRICETIN] | > 300 | –
11 | O=C(OC[C@H]1O[C@@H](OC(=O)c2cc(O)c(O)c(O)c2)[C@H](OC(=O)c2cc(O)c(O)c(O)c2)[C@@H](OC(=O)c2cc(O)c(O)c(O)c2)[C@@H]1OC(=O)c1cc(O)c(O)c(O)c1)c1cc(O)c(O)c(O)c1 [PENTAGALLOYL GLUCOSE] | 0.3 | Activity (Mus musculus [1]): Non-toxic; Activity (Mus musculus [2]): Non-toxic; IC50 [3]: 0.82 µM; Activity [4]: Non-toxic; Activity [5]: Non-toxic; Cmax [6]: < 1000 nM; Activity (Mus musculus [7]): Non-toxic; inhibition (Mus musculus [8]): Active
12 | CCCOC(=O)c1cc(O)c(O)c(O)c1 [PROPYL GALLATE] | > 300 | –
13 | O=C(O)c1ccc(O)c(O)c1 [PROTOCATECHUIC ACID] | > 300 | –
14 | O=c1c(O)c(-c2ccc(O)c(O)c2)oc2cc(O)cc(O)c12 [QUERCETIN] | > 300 | –
15 | O=C(OC[C@H]1O[C@@H](OC(=O)c2cc(O)c(O)c(OC(=O)c3cc(O)c(O)c(O)c3)c2)[C@H](OC(=O)c2cc(O)c(O)c(OC(=O)c3cc(O)c(O)c(O)c3)c2)[C@@H](OC(=O)c2cc(O)c(O)c(OC(=O)c3cc(O)c(O)c(O)c3)c2)[C@@H]1OC(=O)c1cc(O)c(O)c(OC(=O)c2cc(O)c(O)c(O)c2)c1)c1cc(O)c(O)c(OC(=O)c2cc(O)c(O)c(O)c2)c1 [TANNIC ACID] | > 300 | –
16 | COc1cc(C(=O)O)ccc1O [VANILLIC ACID] | > 300 | –
